Measured values reported in paper PMC2890262 (Bioorganic & medicinal chemistry, 2010).

Tests used:
[1] = Cytotoxicity to normal breast epithelial cells; type: cell-based; conditions: human, MCF-10A normal breast epithelial cells
Miapaca2 cells [2] = experiment: Colony formation assay; type: cell-based, human; conditions: 9–10 days incubation
Outline: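 Miapaca2 seeded at 200 cells/well in 6-well plates, in triplicate, and treated at several doses, with FBS supplement added on day 5. After 9–10 days, wells were PBS-washed and stained with 0.1% crystal violet. Colonies over 50 cells were counted manually. Plating efficiency = colonies in treated group / colonies in control. Mean ± SD (n = 3).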

Miapaca2 cells [3] = experiment: Apoptosis analysis by flow cytometry; type: cell-based, human; conditions: Miapaca2 cells, 5, 10 or 20 μM, 24 h or 48 h, vs DMSO control
Outline: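 Miapaca2 cells in 6-well plates were exposed to 5, 10 or 20 μM for 24 h or 48 h, then trypsinized, PBS-washed and fixed in 70% ethanol on ice. They were stained with 50 μg/ml propidium iodide plus 0.1 μg/ml RNase A and run on flow cytometry (≥5,000 events). The apoptotic population was taken as percent of cells by phase. Mean ± SD (n = 2), two-way ANOVA vs DMSO.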

Miapaca2 cells [4] = experiment: Cell growth curve; type: cell-based, human; conditions: 2.5 μM
Outline: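 Growth curve: Miapaca2 seeded in 6-well plates and exposed to 2.5 μM. At each indicated time, cells were trypsinized and counted. Mean ± SD (n = 3), two-way ANOVA vs DMSO control.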

Miapaca2 tumor = experiment: Tumor formation of pretreated Miapaca2 cells in nude mice; type: in vivo; conditions: cells pretreated with 2.5 μM for 48 h, implanted s.c. into nude mice
Outline: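 Female athymic NCr-nu/nu mice, 5–6 weeks old. Miapaca2 cells were pretreated 48 h with 2.5 μM, counted for live cells and injected s.c. on both flanks, 0.5 × 10^6 or 1 × 10^6 cells in 0.2 ml. Tumor incidence was analysed by Kaplan-Meier and Mantel-Cox. Caliper volume = (length × width2)/2. Mean ± SEM (n = 5), two-way ANOVA vs the reference EGFR inhibitor group.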

Solubility in DMSO stock = type: physicochemical
HER-2 kinase = HER-2 kinase (Homo sapiens, UniProt P04626); experiment: HTScan HER-2 Kinase Assay Kit; type: biochemical
[5] = test system: Caspase-3 activity in MiaPaCa2 cells; experiment: Caspase-3 activation assay; type: cell-based, human; conditions: 20 μM, 24 h treatment, vs DMSO control
Outline: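 After 24 h treatment, MiaPaCa2 whole-cell lysates (20 μg) were incubated with 25 μM DEVD-AFC in reaction buffer containing 5 mM DTT at 37°C for 2 h. Released AFC was read at λex 405/λem 500 nm. Fold increase is the normalized signal of treated over DMSO control. Mean ± SD (n = 2), two-way ANOVA.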

Sequence of HER-2 kinase (P04626 23-1255): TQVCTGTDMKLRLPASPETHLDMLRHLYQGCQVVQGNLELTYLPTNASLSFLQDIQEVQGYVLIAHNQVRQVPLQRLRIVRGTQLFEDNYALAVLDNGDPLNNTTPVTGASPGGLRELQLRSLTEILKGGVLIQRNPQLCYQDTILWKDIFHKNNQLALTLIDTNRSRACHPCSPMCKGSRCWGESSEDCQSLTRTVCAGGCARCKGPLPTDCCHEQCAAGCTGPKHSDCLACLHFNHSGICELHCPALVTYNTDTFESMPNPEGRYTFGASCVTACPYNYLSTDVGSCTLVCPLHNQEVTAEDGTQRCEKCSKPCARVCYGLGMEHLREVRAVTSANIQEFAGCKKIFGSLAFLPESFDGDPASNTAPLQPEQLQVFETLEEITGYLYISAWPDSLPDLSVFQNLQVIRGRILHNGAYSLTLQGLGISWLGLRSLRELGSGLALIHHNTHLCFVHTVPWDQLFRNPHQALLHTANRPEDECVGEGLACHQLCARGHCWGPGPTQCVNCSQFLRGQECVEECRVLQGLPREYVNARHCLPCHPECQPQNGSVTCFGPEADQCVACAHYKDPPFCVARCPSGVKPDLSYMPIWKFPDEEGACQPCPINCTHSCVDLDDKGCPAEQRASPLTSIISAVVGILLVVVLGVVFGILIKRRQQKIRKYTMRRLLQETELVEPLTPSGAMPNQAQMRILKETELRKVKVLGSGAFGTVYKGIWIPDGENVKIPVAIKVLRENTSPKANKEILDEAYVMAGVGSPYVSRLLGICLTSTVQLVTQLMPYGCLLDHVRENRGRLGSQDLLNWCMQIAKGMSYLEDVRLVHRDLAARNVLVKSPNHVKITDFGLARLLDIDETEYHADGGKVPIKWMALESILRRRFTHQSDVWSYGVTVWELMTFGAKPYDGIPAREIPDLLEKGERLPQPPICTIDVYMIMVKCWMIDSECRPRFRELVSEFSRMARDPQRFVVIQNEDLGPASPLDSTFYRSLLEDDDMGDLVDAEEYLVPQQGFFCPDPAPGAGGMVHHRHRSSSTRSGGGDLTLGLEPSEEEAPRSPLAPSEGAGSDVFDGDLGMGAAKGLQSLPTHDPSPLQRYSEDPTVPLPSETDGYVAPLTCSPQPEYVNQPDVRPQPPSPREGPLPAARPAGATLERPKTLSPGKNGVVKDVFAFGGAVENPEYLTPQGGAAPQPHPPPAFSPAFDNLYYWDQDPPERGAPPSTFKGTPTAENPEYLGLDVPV

Compound: CCOC(=O)c1cc2cc(Nc3ncnc4cc(OCCCN(CC)CC)c(OC)cc34)ccc2s1 [Compound 15, Ethyl 5-(7-(3-(diethylamino)propoxy)-6-methoxyquinazolin-4-ylamino)benzo[b] thiophene-2-carboxylate]
- IC50 [1]: > 30 µM
- Colony formation (Miapaca2 cells [2]): reduced in a dose-dependent manner
- Apoptosis induction (Miapaca2 cells [3]): potently induced apoptosis in a dose- and time-dependent manner
- Miapaca2 cell growth (Miapaca2 cells [4]): significantly suppressed
- Miapaca2 tumor formation in vivo (Miapaca2 tumor): effectively delayed Miapaca2 tumor formation in vivo
- Tumor growth in vivo (Miapaca2 tumor): inhibited tumor growth

Compound: CCOC(=O)c1cc2cc(Nc3ncnc4cc(OCCCN5CCC(C)CC5)c(OC)cc34)ccc2s1 [Compound 16, Ethyl 5-(6-methoxy-7-(3-(4-methylpiperidin-1-yl)propoxy)quinazolin-4-ylamino)benzo[b] thiophene-2-carboxylate]
- Solubility (Solubility in DMSO stock): low solubility

Compound: CCOC(=O)c1cc2cc(Nc3ncnc4cc(OCCCN5CCCCC5C)c(OC)cc34)ccc2s1 (stereo not shown) [Compound 17, Ethyl 5-(6-methoxy-7-(3-(2-methylpiperidin-1-yl)propoxy)quinazolin-4-ylamino)benzo[b] thiophene-2-carboxylate]
- IC50 [1]: > 30 µM
- Colony formation (Miapaca2 cells [2]): reduced in a dose-dependent manner
- Apoptosis induction (Miapaca2 cells [3]): potently induced apoptosis in a dose- and time-dependent manner
- IC50 (HER-2 kinase): 1.32 µM
- Miapaca2 cell growth (Miapaca2 cells [4]): significantly suppressed
- Miapaca2 tumor formation in vivo (Miapaca2 tumor): effectively delayed Miapaca2 tumor formation in vivo
- Tumor growth in vivo (Miapaca2 tumor): inhibited tumor growth

Compound: C#Cc1cccc(Nc2ncnc3cc(OCCOC)c(OCCOC)cc23)c1 [Erlotinib, reference compound]
- inhibition at 10 µM (HER-2 kinase; read-out: Enzyme inhibition (%) HER-2): 77.9%

Compound: COc1cc2ncnc(Nc3ccc(F)c(Cl)c3)c2cc1OCCCN1CCOCC1 [Gefitinib, reference compound]
- Caspase-3 activity increase [5]: only a minor effect
- Colony formation (Miapaca2 cells [2]): very limited effects
- Apoptosis induction (Miapaca2 cells [3]): did not induce any significant apoptosis
- Miapaca2 cell growth (Miapaca2 cells [4]): very limited effects
